G6PDH counter: L. mesenteroides G6PDH inhibitors, counter-screen for G6PDH-coupled screening assays, biochemical, Leuconostoc mesenteroides enzyme; AID 1020, 2008; Purified L. mesenteroides G6PDH, diaphorase/resazurin coupled fluorescence, 45 min; inhibition, % at 5 µM; 200,000 compounds, 0.12% hits; in the data active = inhibition above about 50%
PfGluPho inh: PfG6PD enzyme inhibitors, primary screen, biochemical, fluorescence intensity, uHTS; inhibition, % at 20 µM; glucose-6-phosphate dehydrogenase-6-phosphogluconolactonase (Plasmodium falciparum 3D7); AID 504690, 2011; 350,000 compounds, 0.78% hits; PfGluPho enzyme, NADPH resazurin-diaphorase fluorescence;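 active = inhibition reaching at least a set limit at 20 µM in the primary screen, cut at about 59% in these data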;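 note: 0% = DMSO wells with substrate and 100% = DMSO wells lacking glucose-6-phosphate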
Tb hexokinase: Trypanosoma brucei hexokinase 1 inhibitors, primary screen, biochemical, G6PDH-coupled NADH absorbance, MLSCN library; recombinant TbHK1, G6PDH-coupled NADH A340; inhibition, % at 10 µM; AID 1430, 2008; 220,000 compounds, 0.11% hits;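 active = inhibition of 50% or more in the single-dose primary screen; inactive = inhibition below 50%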
Diaphorase inh: diaphorase inhibitors and chemical oxidizers, primary screen, counter-screen for diaphorase-coupled primary assays, biochemical, uHTS, resorufin fluorescence; diaphorase resazurin-to-resorufin fluorescence, NADH, 16 min; bacterial (C. kluyveri) enzyme, not human; inhibition, % at 20 µM; 190,000 compounds, 0.69% hits;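 active = primary screen inhibition at 20 µM above a set limit, cut at about 50% in these data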;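 note: plate controls were DMSO with full reaction for no effect and wells lacking NADH for full effect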
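Assay system: diaphorase enzyme from Clostridium kluyveri; Input: enzyme working solution with 0.14 U/mL diaphorase; Timing: 16 min at room temperature; Technique: resorufin fluorescence, excitation 544 nm, emission 590 nm; Benchmarks: positive control minus NADH, DMSO neutral control.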
HKDC1 inh: HKDC1 hexokinase inhibitors, primary screen, biochemical, fluorescence, uHTS; Q2TB90; inhibition, % at 20 µM; 340,000 compounds, 0.16% hits; recombinant HKDC1, G6PDH/diaphorase resazurin coupled fluorescence; AID 493160, 2011;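 active = inhibition above about 35% when tested at 20 µM, limit read from the data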;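 note: plate controls were DMSO wells with enzyme for no effect and DMSO wells lacking enzyme for full effect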
Target sequence (Q2TB90 whole entry, looked up): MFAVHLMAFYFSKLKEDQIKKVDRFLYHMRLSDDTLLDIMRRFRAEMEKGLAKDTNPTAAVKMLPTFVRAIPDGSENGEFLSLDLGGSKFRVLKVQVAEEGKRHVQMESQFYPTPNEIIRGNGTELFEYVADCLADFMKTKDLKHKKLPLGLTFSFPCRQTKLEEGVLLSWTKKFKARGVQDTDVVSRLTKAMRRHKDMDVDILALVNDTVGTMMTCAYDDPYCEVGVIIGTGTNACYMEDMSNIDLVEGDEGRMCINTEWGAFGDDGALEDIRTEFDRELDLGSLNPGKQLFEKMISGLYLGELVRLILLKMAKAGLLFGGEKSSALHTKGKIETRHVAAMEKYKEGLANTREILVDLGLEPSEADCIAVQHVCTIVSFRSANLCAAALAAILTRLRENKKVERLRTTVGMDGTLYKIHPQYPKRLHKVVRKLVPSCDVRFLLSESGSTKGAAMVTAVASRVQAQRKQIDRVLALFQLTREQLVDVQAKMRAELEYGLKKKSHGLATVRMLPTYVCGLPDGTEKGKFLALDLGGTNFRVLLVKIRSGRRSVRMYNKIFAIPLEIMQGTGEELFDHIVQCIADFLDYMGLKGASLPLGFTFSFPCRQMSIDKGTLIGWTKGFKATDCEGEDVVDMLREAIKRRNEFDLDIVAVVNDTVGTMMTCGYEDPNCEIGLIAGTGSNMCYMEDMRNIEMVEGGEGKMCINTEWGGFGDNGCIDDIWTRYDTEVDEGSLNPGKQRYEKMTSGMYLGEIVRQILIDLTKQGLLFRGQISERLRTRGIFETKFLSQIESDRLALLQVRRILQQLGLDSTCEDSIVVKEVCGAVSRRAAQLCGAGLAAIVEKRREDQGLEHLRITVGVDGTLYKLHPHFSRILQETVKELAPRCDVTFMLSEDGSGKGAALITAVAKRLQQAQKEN
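test system = in-house recombinant HK5 (HKDC1) enzyme | amount = HKDC1 at 5 µg/mL | control set = DMSO-enzyme wells negative, buffer-substituted wells positive | compound = one dose of 20 µM, 1% DMSO | schedule = reaction time 90 min, room temperature, protected from light | technique = resorufin fluorescence at 613 nm | reagent = glucose with 1 mM ATP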
Diaphorase act: compounds boosting diaphorase resazurin reduction – biochemical, uHTS, resorufin fluorescence, counter-screen for diaphorase-coupled primary assays, primary screen | Diaphorase/resazurin coupled assay, 16 min; active compounds read high; 1 = vehicle wells, 0 = NADH-free wells | activation factor at 20 µM | 190,000 compounds, 0.005% hits | AID 1229, 2008;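 active = diaphorase activity raised at least twofold by the compound at 20 µM; inactive = activation factor below 2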
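Material: Clostridium kluyveri diaphorase, purified enzyme; Quantity: enzyme 0.07 U/mL final; Medium: HEPES pH 7.4 buffer with MgCl2 and Tween 20; Dosing: single compound dose of 20 µM, 1% DMSO final; Schedule: 16 min reaction at room temperature; Measured by: red resorufin fluorescence at 544/590 nm excitation/emission.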
PfG6PD confirm: PfG6PD inhibitors, hit retest, confirmation, biochemical, fluorescence intensity, single concentration | shares compounds with PfGluPho inh | recombinant PfGluPho, NADPH-diaphorase-resazurin fluorescence | inhibition, % at 20 µM | 2,400 compounds, 34% hits | AID 504753, 2011;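 active = inhibition of at least 50% at 20 µM in any single replicate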;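 note: 0% = DMSO with substrate and 100% = DMSO lacking glucose-6-phosphate substrate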
Diaphorase 10uM: diaphorase inhibitors and chemical oxidizers, confirmation, counter-screen for P. falciparum G6PD inhibitor project, biochemical, fluorescence intensity, 10 µM NADPH | 820 compounds, 39% hits | diaphorase-coupled resazurin reduction, NADPH 10 uM | shares compounds with PfGluPho inh | inhibition, % at 20 µM;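 active = average inhibition reaching 50% or more with the compound at 20 µM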;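 note: resorufin red fluorescence formed as diaphorase reduces resazurin using NADPH; 0% = DMSO with enzyme and 100% = DMSO without enzyme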
Diaph ctr 30uM: diaphorase inhibitors and chemical oxidizers, confirmation, counter-screen for P. falciparum G6PD inhibitor project, biochemical, fluorescence intensity, 30 µM NADPH. shares compounds with PfGluPho inh. Diaphorase/resazurin coupled assay, resorufin fluorescence. inhibition, % at 20 µM. 820 compounds, 29% hits. AID 504863, 2011;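 active = inhibition averaging 50% or more, tested at 20 µM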;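 note: 0% = DMSO with enzyme and 100% = DMSO wells lacking diaphorase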
Active calls of the source: *; . = no result given. Sampled rows, rich in hits. Any-hit rate of the full collection: about 1.3%.

SMILES	G6PDH counter	PfGluPho inh	Tb hexokinase	Diaphorase inh	HKDC1 inh	Diaphorase act	PfG6PD confirm	others
O=C(COC(=O)c1ccc[nH]c1=O)Nc1ccc(N2CCCCC2)cc1	.	11	.	.	-4	.	.
COc1ccc(/C=N/N2CCN(c3ccccc3OC)CC2)cc1OC	-18	-1	4	12	5	0.9	.
CCOC(=O)CSc1ccc(-c2nc3ccccc3[nH]2)cn1	-6	4	-8	11	1	0.9	.
O=C(NCCCN1CCCC1=O)c1c(O)nc2ccccn2c1=O	.	13	.	.	-2	.	.
CC(=O)n1c2ccccc2c2nc3ccccc3nc21	.	-8	.	.	-7	.	.
O=S(=O)(c1ccccc1)N1CCN(S(=O)(=O)c2ccccc2)c2ccccc21	.	112*	.	.	4	.	45
O=C(Cc1cccs1)Nc1cccc(-c2nc3cc4ccccc4cc3[nH]2)c1	7	63*	-6	19	-3	0.8	7
O=C(Cc1ccc(F)cc1)Nc1ccc2[nH]ncc2c1	.	11	.	.	-6	.	.
CC1CC1C(=O)OCC(=O)Nc1ccc2[nH]c(=O)[nH]c2c1 (stereo not given)	3	0	3	20	6	0.8	.
CCCCC(C(=O)O)C(C)CC(=O)Nc1cccc(C(=O)O)c1 (stereo not given)	9	2	-2	17	2	0.8	.
Cc1ccc(NC(=O)Cn2sc3nc(C)cc(C)c3c2=O)c(Cl)c1	.	100*	17	.	3	.	76*	Diaphorase 10uM=-34;Diaph ctr 30uM=-18
CC1(C)CC(=O)C2=C(C1)N=C1c3ccccc3C(=O)C1C2c1ccc(Cl)cc1 (stereo not given)	-42	84*	-10	22	5	0.8	17
Cn1c(-c2ccc(Cl)nc2)nc2cc(Cl)ccc21	.	49	.	.	5	.	22
Cc1cc(C)nc(NC(N)=NC(C)c2ccccc2)n1 (stereo not given)	-1	5	3	1	-8	1	.
Cc1cn([C@H]2C[C@H](O)[C@@H](CNC(=O)[C@H](N)C3CC3)O2)c(=O)[nH]c1=O	.	3	.	.	.	.	.
O=C(Nc1sc2c(c1C(=O)O)CCCCC2)c1ccccc1	20	80*	-6	34	16	0.7	35
COc1ccccc1S(=O)(=O)n1cc(Cc2ccccc2)c(N)n1	8	76*	9	13	-2	0.9	7
CCOc1ccccc1/C=N/NC(=O)c1c(C)nc2ccc(Br)cn12	.	123*	.	.	-3	.	98*	Diaphorase 10uM=93*;Diaph ctr 30uM=97*
Cc1ccc(S(=O)(=O)N(C)C[C@@H]2OCc3cnnn3CCCC(=O)N([C@H](C)CO)C[C@H]2C)cc1	.	-17	.	.	.	.	.
Fc1ccc(-[n+]2nc(Nc3ccccc3)sc2-c2c3ccccc3cc3ccccc23)cc1	.	132*	.	.	4	.	82*	Diaphorase 10uM=78*;Diaph ctr 30uM=60*
O=Cc1ccc2ccc3cccnc3c2n1	.	20	.	.	17	.	.
COc1ccc(/C=C2\CCCc3c2nc2ccccc2c3C(=O)OCC(=O)c2c(N)n(C)c(=O)n(C)c2=O)cc1	-6	.	-15	34	.	0.7	.
CC1CCCN(C(=O)C2CCN(S(=O)(=O)c3cccc4nsnc34)CC2)C1 (stereo not given)	.	-12	.	.	-5	.	.
COc1ccccc1NS(=O)(=O)c1cc(NC(=O)c2cccs2)ccc1N1CCCCC1	14	-3	-1	13	-3	0.9	.
COc1cccc(Nc2n[nH]c(=S)s2)c1	4	62*	-10	22	-10	0.8	5
SMILES	G6PDH counter	PfGluPho inh	Tb hexokinase	Diaphorase inh	HKDC1 inh	Diaphorase act	PfG6PD confirm	others
CCC1Oc2ccccc2N(CC(=O)NCCc2ccc(OC)c(OC)c2)C1=O (stereo not given)	1	1	1	-6	-1	1.1	.
Cc1cccc2c(C(=O)N3CCN(c4ccccn4)CC3)cc(-c3cccc(Br)c3)nc12	.	11	.	.	-1	.	.
CSc1cnn(Cc2ccccc2)c(=O)c1SCc1ccccc1	-3	66*	3	17	-4	0.8	-6
O=C(Cn1sc2ccccc2c1=O)Nc1ccc(Cl)cc1	.	125*	.	.	.	.	96*	Diaphorase 10uM=-30;Diaph ctr 30uM=2
Cc1c(Br)c(=O)oc2c(Br)c(O)ccc12	0	1	-7	5	0	0.9	.
COc1cc(CC(=O)OCC(=O)NC2CCCCCC2)cc(OC)c1OC	.	-1	.	.	-8	.	.
NNc1ccc(Cl)c(C(=O)O)c1	.	10	0	.	-6	.	.
CCC[C@H]1CC(=O)C=C(c2ccc(OC)cc2)ON1C(=O)OC(C)(C)C	.	21	.	.	4	.	.
O=[N+]([O-])c1ccc2nc(-c3ccc(Cl)cc3)[nH]c2c1	2	107*	-14	0	-1	1	46
CCn1c(N)c(C(=O)NC)sc1=S	3	80*	-2	7	-24	0.9	50*	Diaphorase 10uM=-27;Diaph ctr 30uM=-20
O=C(CSc1ccc([N+](=O)[O-])cc1)OCC(=O)N1CCCC1=O	.	-7	.	.	4	.	.
Oc1ccc(N2CCN(Cc3c(-c4ccccc4)nc4ccccn34)CC2)cc1	.	59*	.	.	2	.	-1
COc1cccc(-c2[nH]nc3c2C(c2ccsc2)C(C#N)=C(N)O3)c1 (stereo not given)	2	61*	-5	42	15	0.6	34
CCOC(=O)C1Nc2ccc(C(=O)O)cc2C2C=CCC12 (stereo not given)	.	62*	.	.	19	.	21
